Assay [1] relates to Cortical neurone. As to the kind of experiment: Growth promoting activity in axon at 1 nM in presence of 100 ng/ml Sema3A of glial scar. Format: functional, Mus musculus. A digest of the protocol: (§1)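 Cortical neurons from E15 mouse embryos, trypsin-dissociated, grown 24 h on poly-L-lysine coverslips (37 °C, 5% CO2). On day 2, compound added for 24 h under the same conditions. On day 3, cells fixed and immunostained with anti-phosphoneurofilament (SMi312) and an Alexa488 secondary. Axonal growth given as % variation from control conditions; means ± SEM.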

For assay [2], the system named is Cortical neurone. As to the kind of experiment: Growth promoting activity in axon at 1 nM. In kind it is functional, Mus musculus. A digest of the protocol: as §1
Assay [3] relates to Cortical neurone. Briefly: Growth promoting activity in axon at 1 nM in presence of 1 ug/ml myelin protein of glial scar. In kind it is functional, Mus musculus. Summed up: as §1
In assay [4] the test system is Cortical neurone. Briefly: Growth promoting activity in axon relative to control. In kind it is functional, Mus musculus. On the set-up: concentration or dose not given beside the values. Summed up:
as §1

Assay [5] concerns Radical scavenging activity. Briefly: Hydroxyl radical scavenging activity by ABTS assay. Format: functional. Summed up:
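Competition assay for hydroxyl-radical scavenging in ethanolic medium: hydroxyl radicals oxidise ABTS to the stable ABTS•+ radical cation, read by absorbance at 405 nm. IC50 is the concentration giving a 50% decrease in ABTS•+, reported as the mean of three experiments.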

For assay [6], the system named is Cortical neurone. As to the kind of experiment: Growth promoting activity in axon at 1 nM in presence of 10 ug/ml myelin protein of glial scar. In kind it is functional, Mus musculus. Summed up: as §1
The test system of assay [7] is Cortical neurone. As to the kind of experiment: Growth promoting activity in axon at 100 nM in presence of 100 ng/ml Sema3A of glial scar. In kind it is functional, Mus musculus. Summed up: as §1
In assay [8] the test system is Cortical neurone. As to the kind of experiment: Growth promoting activity in axon at 100 nM in presence of 1 ug/ml myelin protein of glial scar. Format: functional, Mus musculus. A digest of the protocol: as §1
Assay [9] has as its system Cortical neurone. Briefly: Growth promoting activity in axon at 100 nM. Format: functional, Mus musculus. Summed up: as §1
Assay [10] relates to Cortical neurone. Briefly: Growth promoting activity in axon at 100 nM in presence of 10 ug/ml myelin protein of glial scar. Format: functional, Mus musculus. A digest of the protocol: as §1

Experimental findings from ChEMBL document CHEMBL1147691, “Quinol fatty alcohols as promoters of axonal growth” (Bioorg Med Chem Lett, 2006) are described below.

Bounds are passed on as bounds.

Usually IC50 stands for the concentration needed to halve the response being measured. Regarding `COc1ccc(OC)c(CCCCCCCCCCCCCCCO)c1`, the Activity is 12.4% with Cortical neurone [1]; 81% with Cortical neurone [2]; 18.4% in the assay with Cortical neurone [3]; 181% with Cortical neurone [4]; -5.3% with Cortical neurone [6]. In addition, the IC50 in [5] was over 10000 µM.

As for `COc1ccc(OC)c(CCCCCCCCCCCCCCCCO)c1`, the Activity with Cortical neurone [4] is listed as 120%. Moreover, the IC50 in assay [5] is over 10000 µM.

Consider `COc1cc(CCCCCCCCCCCCCCCCO)c(OC)c(OC)c1OC`, for which the Activity with Cortical neurone [4] worked out at 127%.

`Cc1c(C)c2c(c(C)c1O)CCC(C)(C(=O)O)O2` (stereo unspecified) [TROLOX] yielded a half-maximal inhibitory concentration (IC50) in assay [5] of 600 µM.

`CC1=C(CCCCCCCCCCCCCCCO)C(C)(C)CCC1=O`: the Activity was found to be 10.2% in the assay with Cortical neurone [7]; 28.8% in the assay with Cortical neurone [8]; 80% with Cortical neurone [9]; 5% in the assay on Cortical neurone [10]; 150% in the assay on Cortical neurone [4]. The half-maximal inhibitory concentration (IC50) in assay [5] was over 10000 µM.

As to `COc1ccc(OC)c(CCCCCCCCCCCCCCO)c1`, the Activity in the assay with Cortical neurone [4] is 110%. The IC50 in assay [5] was over 10000 µM.

Take `COc1cc(CCCCCCCCCCCCCCO)c(OC)c(OC)c1OC`: the Activity with Cortical neurone [4] is 108%.

On to `COc1cc(CCCCCCCCCCCCCCCCCCO)c(OC)c(OC)c1OC`, for which the Activity with Cortical neurone [4] came out at 103%.

Take `COc1cc(CCCCCCCCCCCCCCCO)c(OC)c(OC)c1OC`: in the assay on Cortical neurone [4], the Activity turned out to be 158%.

For the molecule `COc1cc(CCCCCCCCCCCCO)c(OC)c(OC)c1OC`, the Activity with Cortical neurone [4] is 100%.

On to `COc1cc(OC)c(OC)cc1CCCCCCCCCCCCCCO`, for which the Activity in the assay on Cortical neurone [4] came to 109%. In assay [5], this molecule gave an IC50 of 720 µM.

For `COc1ccc(OC)c(CCCCCCCCCCCCO)c1`, in the assay on Cortical neurone [4], the Activity was 109%. The molecule further returned an IC50 in [5] of over 10000 µM.

For `COc1cc(OC)c(OC)cc1CCCCCCCCCCCCO`, in the assay on Cortical neurone [4], the Activity is on record as 108%. For the same molecule, the midpoint of inhibition in [5], the IC50, lay at 720 µM.

In the case of `COc1ccc(OC)c(CCCCCCCCCCCCCCCCCCO)c1`, the Activity in the assay on Cortical neurone [4] is 109%. The IC50 in assay [5] was over 10000 µM.

Take `COc1cc(OC)c(OC)cc1CCCCCCCCCCCCCCCCCCO`: the Activity with Cortical neurone [4] amounted to 106%. The same molecule displayed an IC50 in assay [5] of 720 µM.

As to `COc1cc(OC)c(OC)cc1CCCCCCCCCCCCCCCO`, the Activity in the assay with Cortical neurone [4] was found to be 152%. This molecule registered an IC50 in [5] of 720 µM.

Turning to `COc1cc(OC)c(OC)cc1CCCCCCCCCCCCCCCCO`, in the assay with Cortical neurone [4], the Activity came to 135%. For the same molecule, the IC50 in assay [5] is 720 µM.
